Experimental data as given in ChEMBL document CHEMBL1157803 (J Med Chem, 2010).
Active and inactive are the calls of the source. The rule behind the calls is not given here.

Columns and labels:
Trypanosoma cruzi [1] = assay: Antitrypanosomal activity against Trypanosoma cruzi Tulahuen amastigotes infected in […] 3T3 cells after 7 days by alamar blue assay; format: functional, organism-based; conditions: NIH3T3, 168 h
Method in brief: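 T. cruzi amastigotes grown inside mammalian host 3T3 cells were exposed to compounds to measure parasite killing.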

[2] = Inhibition of rat recombinant PFT expressed in insect Sf9 cells by scintillation proximity assay
Cytochrome P450 3A4 = Cytochrome P450 3A4 (Homo sapiens, UniProt P08684); assay: Inhibition of human recombinant CYP3A4; format: ADME
Sequence of Cytochrome P450 3A4 (P08684 whole entry): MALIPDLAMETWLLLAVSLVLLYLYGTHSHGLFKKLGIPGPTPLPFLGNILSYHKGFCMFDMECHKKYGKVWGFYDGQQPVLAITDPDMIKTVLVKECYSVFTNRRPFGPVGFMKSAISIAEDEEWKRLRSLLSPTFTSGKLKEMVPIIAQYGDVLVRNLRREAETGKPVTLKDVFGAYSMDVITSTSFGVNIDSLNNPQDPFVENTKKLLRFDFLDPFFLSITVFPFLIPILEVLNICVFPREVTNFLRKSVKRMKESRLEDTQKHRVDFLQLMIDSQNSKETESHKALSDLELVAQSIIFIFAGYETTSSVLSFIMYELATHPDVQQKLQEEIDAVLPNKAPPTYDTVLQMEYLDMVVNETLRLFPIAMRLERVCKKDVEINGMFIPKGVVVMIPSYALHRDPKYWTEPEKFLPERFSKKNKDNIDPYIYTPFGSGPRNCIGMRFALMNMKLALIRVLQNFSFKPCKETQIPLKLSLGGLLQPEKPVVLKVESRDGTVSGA

[3] = molecular target: Sterol 14-alpha demethylase (Trypanosoma cruzi (strain CL Brener)) (UniProt Q7Z1V1); assay: Binding affinity to Trypanosoma cruzi recombinant lanosterol 14-alpha-demethylase by optical spectroscopy
Sequence of Sterol 14-alpha demethylase (Trypanosoma cruzi (strain CL Brener)) (Q7Z1V1 whole entry, looked up): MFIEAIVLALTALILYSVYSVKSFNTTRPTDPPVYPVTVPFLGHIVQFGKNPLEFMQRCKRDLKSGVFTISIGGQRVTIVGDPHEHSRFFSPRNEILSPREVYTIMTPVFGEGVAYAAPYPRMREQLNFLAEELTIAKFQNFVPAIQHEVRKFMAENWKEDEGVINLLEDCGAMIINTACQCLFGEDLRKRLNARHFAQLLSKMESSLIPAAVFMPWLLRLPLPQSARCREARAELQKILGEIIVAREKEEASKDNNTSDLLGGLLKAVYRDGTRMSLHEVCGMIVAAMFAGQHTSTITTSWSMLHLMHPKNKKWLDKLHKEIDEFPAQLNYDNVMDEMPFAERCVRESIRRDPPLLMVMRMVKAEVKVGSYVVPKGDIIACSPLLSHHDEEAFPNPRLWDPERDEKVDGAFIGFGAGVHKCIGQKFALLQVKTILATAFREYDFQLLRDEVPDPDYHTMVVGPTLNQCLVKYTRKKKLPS
Method in brief: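 Recombinant T. cruzi lanosterol 14α-demethylase at 1.4 μM was titrated with 0.2–2 μM compound. Binding was followed by difference optical spectroscopy of the visible heme Soret band.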

Trypanosoma cruzi [4] = assay: Ratio of EC50 for tipifarnib to drug for antitrypanosomal activity against Trypanosoma cruzi Tulahuen amastigotes infected in […] 3T3 cells after 7 days by alamar blue assay; format: functional, NIH3T3

COC(c1ccc(Cl)cc1)(c1ccc2c(c1)c(-c1cccc(C(F)(F)F)c1)cc(=O)n2C)c1cncn1C (centres undefined)
EC50 (Trypanosoma cruzi [1]): 0.012 µM
IC50 [2]: 1.32 µM

COC(c1ccc(Cl)cc1)(c1ccc2c(c1)c(-c1cc(C)cc(C)c1)cc(=O)n2C)c1cncn1C (centres undefined)
EC50 (Trypanosoma cruzi [1]): 0.0014 µM
IC50 [2]: 0.47 µM

COC(c1ccc(C)cc1)(c1ccc2c(c1)c(-c1cccc(Cl)c1)cc(=O)n2C)c1cncn1C (centres undefined)
EC50 (Trypanosoma cruzi [1]): 0.003 µM

COC(c1ccc(Cl)cc1)(c1ccc2c(c1)c(-c1c(F)cccc1F)cc(=O)n2C)c1cncn1C (centres undefined)
IC50 (Cytochrome P450 3A4): 0.275 µM
EC50 (Trypanosoma cruzi [1]): 0.00031 µM
IC50 [2]: > 10 µM
Activity [3]: Active

COC(c1ccc(Cl)cc1)(c1ccc2c(c1)c(-c1c(C)cccc1C)cc(=O)n2C)c1cncn1C (centres undefined)
EC50 (Trypanosoma cruzi [1]): 0.0018 µM
IC50 [2]: > 10 µM

CCc1ccc(C(OC)(c2ccc3c(c2)c(-c2cccc(Cl)c2)cc(=O)n3C)c2cncn2C)cc1 (centres undefined)
EC50 (Trypanosoma cruzi [1]): 0.01 µM

CCCOC(c1ccc(Cl)cc1)(c1ccc2c(c1)c(-c1cccc(Cl)c1C)cc(=O)n2C)c1cncn1C (centres undefined)
EC50 (Trypanosoma cruzi [1]): 0.069 µM
IC50 [2]: > 5 µM

Cn1cncc1C(O)(c1ccc(Cl)cc1)c1ccc2c(c1)c(-c1cccc(Cl)c1)cc(=O)n2C (centres undefined)
EC50 (Trypanosoma cruzi [1]): 0.017 µM
IC50 [2]: 0.008 µM

COC(c1ccc(Cl)cc1)(c1ccc2c(c1)c(-c1cccc(Cl)c1)cc(=O)n2C)c1cncn1C (centres undefined)
EC50 (Trypanosoma cruzi [1]): 0.0031 µM
IC50 [2]: 0.065 µM

COC(c1ccc(C(F)(F)F)cc1)(c1ccc2c(c1)c(-c1cccc(Cl)c1)cc(=O)n2C)c1cncn1C (centres undefined)
EC50 (Trypanosoma cruzi [1]): 0.005 µM

COC(c1ccc(Cl)cc1)(c1ccc2c(c1)c(-c1cccc(F)c1)cc(=O)n2C)c1cncn1C (centres undefined)
EC50 (Trypanosoma cruzi [1]): 0.0011 µM
IC50 [2]: 0.343 µM

COC(c1ccc2ccccc2c1)(c1ccc2c(c1)c(-c1cccc(Cl)c1)cc(=O)n2C)c1cncn1C (centres undefined)
EC50 (Trypanosoma cruzi [1]): 0.0022 µM
IC50 [2]: 2.3 µM

COC(c1ccc(Cl)cc1)(c1ccc2c(c1)c(-c1c(Cl)cccc1Cl)cc(=O)n2C)c1cncn1C (centres undefined)
EC50 (Trypanosoma cruzi [1]): 0.00321 µM
IC50 [2]: > 10 µM

Cc1c(Cl)cccc1-c1cc(=O)n(C)c2ccc(C(O)(c3ccc(Cl)cc3)c3cncn3C)cc12 (centres undefined)
EC50 (Trypanosoma cruzi [1]): 0.112 µM
IC50 [2]: 0.796 µM

COC(c1ccc(Cl)cc1)(c1ccc2c(c1)c(-c1ccccc1C)cc(=O)n2C)c1cncn1C (centres undefined)
EC50 (Trypanosoma cruzi [1]): 0.0007 µM
IC50 [2]: 3.26 µM

CNC(c1ccc(Cl)cc1)(c1ccc2c(c1)c(-c1cccc(Cl)c1C)cc(=O)n2C)c1cncn1C (centres undefined)
EC50 (Trypanosoma cruzi [1]): 0.005 µM
IC50 [2]: 0.957 µM

COC(c1ccc(Cl)cc1)(c1ccc2c(c1)c(-c1ccc(F)cc1)cc(=O)n2C)c1cncn1C (centres undefined)
EC50 (Trypanosoma cruzi [1]): 0.0005 µM
IC50 [2]: 0.991 µM

CCn1cncc1C(O)(c1ccc(Cl)cc1)c1ccc2c(c1)c(-c1cccc(Cl)c1)cc(=O)n2C (centres undefined)
EC50 (Trypanosoma cruzi [1]): 0.228 µM
IC50 [2]: 0.03 µM

COC(c1ccc(Cl)cc1)(c1ccc2c(c1)c(-c1cccc(Cc3ccccc3)c1)cc(=O)n2C)c1cncn1C (centres undefined)
EC50 (Trypanosoma cruzi [1]): 0.083 µM

COC(c1ccc(Cl)cc1)(c1ccc2c(c1)c(-c1ccc(Cl)cc1)cc(=O)n2C)c1cncn1C (centres undefined)
IC50 (Cytochrome P450 3A4): 0.923 µM
EC50 (Trypanosoma cruzi [1]): 0.00082 µM
IC50 [2]: 6.04 µM

COC(c1ccc(C(C)C)cc1)(c1ccc2c(c1)c(-c1cccc(Cl)c1)cc(=O)n2C)c1cncn1C (centres undefined)
EC50 (Trypanosoma cruzi [1]): 0.033 µM

COC(c1ccc(Cl)cc1)(c1ccc2c(c1)c(-c1cccc(-c3ccccc3)c1)cc(=O)n2C)c1cncn1C (centres undefined)
EC50 (Trypanosoma cruzi [1]): 0.32 µM

Cn1cncc1[C@@](N)(c1ccc(Cl)cc1)c1ccc2c(c1)c(-c1cccc(Cl)c1)cc(=O)n2C [TIPIFARNIB]
IC50 [2]: 0.0007 µM

CCn1cncc1C(NC)(c1ccc(Cl)cc1)c1ccc2c(c1)c(-c1cccc(Cl)c1)cc(=O)n2C (centres undefined)
EC50 (Trypanosoma cruzi [1]): 0.1 µM
IC50 [2]: 0.066 µM

CCn1cncc1C(N)(c1ccc(Cl)cc1)c1ccc2c(c1)c(-c1cccc(Cl)c1)cc(=O)n2C (centres undefined)
EC50 (Trypanosoma cruzi [1]): 0.118 µM
IC50 [2]: 0.028 µM

COC(c1ccc(Cl)cc1)(c1ccc2c(c1)c(-c1ccccc1C(F)(F)F)cc(=O)n2C)c1cncn1C (centres undefined)
EC50 (Trypanosoma cruzi [1]): 0.0008 µM
IC50 [2]: > 5 µM

COC(c1ccc(Cl)cc1)(c1ccc2c(c1)c(-c1ccccc1)cc(=O)n2C)c1cncn1C (centres undefined)
IC50 (Cytochrome P450 3A4): 2.35 µM
EC50 (Trypanosoma cruzi [1]): 0.0008 µM
IC50 [2]: 0.33 µM

CCn1cncc1C(OC)(c1ccc(Cl)cc1)c1ccc2c(c1)c(-c1cccc(Cl)c1)cc(=O)n2C (centres undefined)
EC50 (Trypanosoma cruzi [1]): 0.003 µM
IC50 [2]: 0.97 µM

COC(c1ccc(Cl)cc1)(c1ccc2c(c1)c(-c1ccccc1F)cc(=O)n2C)c1cncn1C (centres undefined)
EC50 (Trypanosoma cruzi [1]): 0.0008 µM
IC50 [2]: 1.87 µM

CCOC(c1ccc(Cl)cc1)(c1ccc2c(c1)c(-c1cccc(Cl)c1C)cc(=O)n2C)c1cncn1C (centres undefined)
EC50 (Trypanosoma cruzi [1]): 0.027 µM
IC50 [2]: > 10 µM

COC(c1ccc(Cl)cc1)(c1ccc2c(c1)c(-c1cccc(C)c1)cc(=O)n2C)c1cncn1C (centres undefined)
EC50 (Trypanosoma cruzi [1]): 0.0012 µM
IC50 [2]: 0.085 µM

COC(c1ccc(Cl)cc1)(c1ccc2c(c1)c(-c1cccc(Cl)c1C)cc(=O)n2C)c1cncn1C (centres undefined)
EC50 (Trypanosoma cruzi [1]): 0.0006 µM
IC50 [2]: > 5 µM
Ratio EC50 (Trypanosoma cruzi [4]): 10

COC(c1ccc(Cl)cc1)(c1ccc2c(c1)c(-c1ccc(C)cc1)cc(=O)n2C)c1cncn1C (centres undefined)
EC50 (Trypanosoma cruzi [1]): 0.002 µM
IC50 [2]: 0.41 µM
